Data on 9 compounds can be found in ChEMBL document CHEMBL1138505, “Engineered apoptosis-inducing peptides with enhanced mitochondrial localization and potency” (J Med Chem, 2009).

Series [1] can be described thus: Octanol-water partition coefficient, log P at pH 7.4. The format is physicochemical. A digest of the protocol:
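Thiazole orange-labelled peptides were partitioned between 1-octanol and 10 mM Tris, pH 7.4. LogP is the mean with sd of three trials.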

Series [2] can be described thus: Cytotoxicity against human KS1767 cells assessed as dehydrogenase activity after 48 hrs by […]. Conditions: KS1767, 48 h, read-out: LC50 (the source's name). The format is functional. A digest of the protocol: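 KS1767 cells were kept in DMEM with 10% FBS. Integrin-homing (CNGRC) peptide conjugates were incubated over a concentration range for 48 h in OPTI-MEM with 2% FBS. Death was read by Sytox Red viability staining and CCK-8 dehydrogenase activity, and LC50 was determined.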
On the technique in general: A flow cytometer gives signals particle by particle.

The subject of series [3] is MDA-MB-231. Kind of series: Cytotoxicity against human MDA-MB-231 cells assessed as dehydrogenase activity after 48 hrs by […]. It is filed as functional. The settings on record: MDA-MB-231, 48 h, read-out: LC50 (the source's name).
Series [4] concerns MDA-MB-231. Kind of series: Specificity index, ratio of LC50 for human MDA-MB-231 cells to LC50 for human KS1767 cells. It is filed as functional.
The test system of series [5] is HeLa. Kind of series: Cytotoxicity against human HeLa cells assessed as dehydrogenase activity after 24 hrs by […]. It is filed as functional. The settings on record: read-out: LC50 (the source's name). In short, it runs like this: (§1)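 Cells grown in MEM with 10% FBS at 37 °C, 5% CO2 (MCF7 also given 0.01 mg/mL insulin). Unlabeled peptides were applied over a concentration range for 24 h in OPTI-MEM with 2% FBS. Cell death was scored by Sytox Red staining for loss of plasma membrane integrity and by CCK-8 dehydrogenase activity, and LC50 was determined.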

In the next series the test system is FaDu. Kind of series: Cytotoxicity against human FADU cells assessed as dehydrogenase activity after 24 hrs by […]. It is filed as functional. The settings on record: read-out: LC50 (the source's name). In short, it runs like this:
as §1

In a further series the test system is MCF7. Kind of series: Cytotoxicity against human MCF7 cells assessed as dehydrogenase activity after 24 hrs by […]. It is filed as functional. Conditions: MCF7, 24 h, read-out: LC50 (the source's name). In short, it runs like this: as §1
Series [6] can be described thus: Cytotoxicity against human MRC5 cells assessed as dehydrogenase activity after 24 hrs by […]. Conditions: read-out: LC50. It is filed as cell-based. A digest of the protocol: as §1
For a further series, the system named is DU-145. Kind of series: Cytotoxicity against human DU145 cells assessed as dehydrogenase activity after 24 hrs by […]. The format is functional. The settings on record: DU-145, 24 h, read-out: LC50 (the source's name). In short, it runs like this:
as §1

Series [7] in a line: Toxicity in human RBC assessed as hemolytic activity after 2 hrs. It is filed as cell-based, Erythrocyte. Conditions: red blood cells. In short, it runs like this: (§2)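 In the red blood cell lysis assay, percent lysis was normalised to melittin ([…]) as 100% lysis and PBS as 0%. HC50 is the concentration giving 50% hemolysis. The minimal hemolytic concentration is the peptide level giving 10% hemolysis.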

Series [8] can be described thus: Toxicity in human RBC assessed as minimum drug level required for 10% hemolysis after 2 hrs. It is filed as cell-based. The settings on record: erythrocyte. A digest of the protocol:
as §2

Series [9] concerns HeLa. Kind of series: Cytotoxicity against human HeLa cells assessed as swelling and disruption of mitochondria at LC50 of 2.5 uM after 30 mins by fluorescence imaging using DAPI nuclear staining. It is filed as functional, cell-based.
Series [10] relates to HeLa. Kind of series: Cytotoxicity against human HeLa cells assessed as swelling and disruption of mitochondria at LC50 of 2.5 uM after 30 mins by transmission electron microscopy. It is filed as functional, cell-based.
In series [11] the test system is HeLa. Kind of series: Cytotoxicity against human HeLa cells assessed as swelling and disruption of mitochondria at LC50 of 2.5 uM after 30 mins by calcein-AM release and quenching assay. It is filed as functional, cell-based.
Series [12] relates to HeLa. Kind of series: Cytotoxicity against human HeLa cells assessed as loss of plasma membrane integrity at LC50 of 2.5 uM by sytox red staining-based flow cytometry. The format is functional, cell-based.
Series [13] has as its system HeLa. Kind of series: Induction of apoptosis in human HeLa cells assessed as increase in DNA fragmentation at 2.5 uM by TUNEL assay. It is filed as functional, cell-based. The settings on record: TDE = time-dependent effect. A digest of the protocol: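 HeLa cells were treated with 2.5 µM peptide and sampled over time. DNA fragmentation in fixed, washed cells was detected by TUNEL using the APO-BrdU kit per the manufacturer.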

For series [14], the system named is HeLa. Kind of series: Induction of apoptosis in human HeLa cells assessed as caspase 3 activation at 2.5 uM. It is filed as functional, cell-based. In short, it runs like this: (§3)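 After peptide treatment, HeLa cells were trypsinized, pelleted and washed. They were then stained either with FITC anti-activated caspase 3 or with anti-activated caspase 9 plus an anti-goat AlexaFluor 555 secondary. Cells were washed again and read by flow cytometry. Staurosporine-treated cells served as the positive control.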

Series [15] concerns HeLa. Kind of series: Induction of apoptosis in human HeLa cells assessed as caspase 9 activation at 2.5 uM. It is filed as functional, cell-based. In short, it runs like this:
as §3

A short description of series [16]: Toxicity in mouse liver mitochondria assessed as minimum drug level required for mitochondrial disruption. Conditions: in vitro.
The subject of series [17] is HeLa. Kind of series: Cytotoxicity against human HeLa cells assessed as loss of mitochondrial membrane integrity at LC50 of 2.5 uM by flow cytometry.

Molecules are shown by their SMILES. The source made the active and inactive calls. The rule behind the calls is not given here. Some results are limits rather than exact numbers.

A word on the logD: it is the decadic logarithm of the distribution of all forms, ionised or not, between an organic phase and buffer at a given pH. A low value points to lower lipophilicity. One may read the HC50 as the concentration that lyses half of the red blood cells.

As to `C[C@@H](NC(=O)[C@@H](Cc1ccccc1)NC(=O)[C@H](N)CCCCN)C(=O)N[C@H](CCCCN)C(=O)N[C@H](Cc1ccccc1)C(=O)N[C@H](C)C(=O)N[C@H](CCCCN)C(=O)N[C@H](CCCCN)C(=O)N[C@H](Cc1ccccc1)C(=O)N[C@H](C)C(=O)N[C@H](CCCCN)C(=O)N[C@H](Cc1ccccc1)C(=O)N[C@H](C)C(=O)N[C@H](CCCCN)C(=O)O`, the logD in series [1] is -2.52.

With `CC(C)C[C@@H](NC(=O)[C@@H](CCCCN)NC(=O)[C@H](CS)NC(=O)[C@H](CCCNC(=N)N)NC(=O)CNC(=O)[C@H](CC(N)=O)NC(=O)[C@@H](N)CS)C(=O)N[C@H](C)C(=O)N[C@H](CCCCN)C(=O)N[C@H](CC(C)C)C(=O)N[C@H](C)C(=O)N[C@H](CCCCN)C(=O)N[C@H](CCCCN)C(=O)N[C@H](CC(C)C)C(=O)N[C@H](C)C(=O)N[C@H](CCCCN)C(=O)N[C@H](CC(C)C)C(=O)N[C@H](C)C(=O)N[C@H](CCCCN)C(=O)O`, the figures for the CC50 (in series [2]; with MDA-MB-231 [3]) were 63 µM and 144 µM, respectively. In the series on MDA-MB-231 [4], the Ratio stood at 2.3.

Take `C[C@@H](NC(=O)[C@@H](CC1CCCCC1)NC(=O)[C@H](N)CCCCN)C(=O)N[C@H](CCCCN)C(=O)N[C@H](CC1CCCCC1)C(=O)N[C@H](C)C(=O)N[C@H](CCCCN)C(=O)N[C@H](CCCCN)C(=O)N[C@H](CC1CCCCC1)C(=O)N[C@H](C)C(=O)N[C@H](CCCCN)C(=O)N[C@H](CC1CCCCC1)C(=O)N[C@H](C)C(=O)N[C@H](CCCCN)C(=O)O`: the logD in series [1] was -1.73. In addition, the CC50 came to 2.3 µM with HeLa [5], 3.3 µM in the series with FaDu, 2 µM with MCF7 and 2 µM with DU-145. Also, in series [6], the CC50 at 24 h is 5.8 µM. Moreover, the HC50 at 2 h in series [7] is more than 42 µM. The figures for the Activity (in series [8]; in the series with HeLa [13]; in series [16]) were 9 µM, “tde” and 1.3 µM, respectively. Moreover, the result with HeLa [9], in the series on HeLa [10], with HeLa [11], with HeLa [12], in the series with HeLa [14] and in the series on HeLa [15] was Active. Also, the result in the series with HeLa [17] was Active.

In the case of `CC(NC(=O)C(CC1CCCCC1)NC(=O)C(N)CCCCN)C(=O)NC(CCCCN)C(=O)NC(CC1CCCCC1)C(=O)NC(C)C(=O)NC(CCCCN)C(=O)NC(CCCCN)C(=O)NC(CC1CCCCC1)C(=O)NC(C)C(=O)NC(CCCCN)C(=O)NC(CC1CCCCC1)C(=O)NC(C)C(=O)NC(CCCCN)C(=O)O` (racemic), in the series on HeLa [5], the CC50 amounted to 6.5 µM. For the same compound, the 50% haemolytic concentration (HC50) at 2 h in series [7] is more than 100 µM. Also, the values for the Activity in series [8] and in [16] were more than 100 µM and 6.3 µM, respectively.

`CC(C)C[C@@H](NC(=O)[C@H](N)CCCCN)C(=O)N[C@H](C)C(=O)N[C@H](CCCCN)C(=O)N[C@H](CC(C)C)C(=O)N[C@H](C)C(=O)N[C@H](CCCCN)C(=O)N[C@H](CCCCN)C(=O)N[C@H](CC(C)C)C(=O)N[C@H](C)C(=O)N[C@H](CCCCN)C(=O)N[C@H](CC(C)C)C(=O)N[C@H](C)C(=O)N[C@H](CCCCN)C(=O)O` showed a pH-dependent lipophilicity (logD) in [1] of -2.3. Also, the CC50 in the series with HeLa [5] was 350 µM; with FaDu, more than 200 µM; with MCF7, more than 300 µM; in the series on DU-145, more than 300 µM. The CC50 at 24 h in series [6] is more than 200 µM. Moreover, the concentration for 50% haemolysis (HC50) at 2 h in [7] was more than 100 µM. Moreover, the figures for the Activity in [8] and in series [16] were more than 100 µM and 200 µM, respectively.

Take `C[C@@H](NC(=O)[C@@H](CC1CCCCC1)NC(=O)[C@@H](CCCCN)NC(=O)[C@H](CS)NC(=O)[C@H](CCCNC(=N)N)NC(=O)CNC(=O)[C@H](CC(N)=O)NC(=O)[C@@H](N)CS)C(=O)N[C@H](CCCCN)C(=O)N[C@H](CC1CCCCC1)C(=O)N[C@H](C)C(=O)N[C@H](CCCCN)C(=O)N[C@H](CCCCN)C(=O)N[C@H](CC1CCCCC1)C(=O)N[C@H](C)C(=O)N[C@H](CCCCN)C(=O)N[C@H](CC1CCCCC1)C(=O)N[C@H](C)C(=O)N[C@H](CCCCN)C(=O)O`: the CC50 in [2] was 7 µM; with MDA-MB-231 [3] it was 17 µM. Further, in the series on MDA-MB-231 [4], the Ratio stood at 2.7.

For the compound `CCCCCCC(NC(=O)C(N)CCCCN)C(=O)NC(C)C(=O)NC(CCCCN)C(=O)NC(CCCCCC)C(=O)NC(C)C(=O)NC(CCCCN)C(=O)NC(CCCCN)C(=O)NC(CCCCCC)C(=O)NC(C)C(=O)NC(CCCCN)C(=O)NC(CCCCCC)C(=O)NC(C)C(=O)NC(CCCCN)C(=O)O` (racemic), the CC50 in the series with HeLa [5] worked out at 3.7 µM. The HC50 at 2 h in series [7] was more than 100 µM. Moreover, the Activity was more than 100 µM in series [8] and 3.1 µM in series [16].

In the case of `CC(C)CC(NC(=O)C(N)CCCCN)C(=O)NC(C)C(=O)NC(CCCCN)C(=O)NC(CC(C)C)C(=O)NC(C)C(=O)NC(CCCCN)C(=O)NC(CCCCN)C(=O)NC(CC(C)C)C(=O)NC(C)C(=O)NC(CCCCN)C(=O)NC(CC(C)C)C(=O)NC(C)C(=O)NC(CCCCN)C(=O)O` (racemic), the CC50 with HeLa [5] came to 160 µM. Also, the 50% haemolytic concentration (HC50) at 2 h in series [7] is more than 100 µM. Besides, the Activity is more than 100 µM in series [8] and 200 µM in [16].

Consider `CCCCCC[C@@H](NC(=O)[C@H](N)CCCCN)C(=O)N[C@H](C)C(=O)N[C@H](CCCCN)C(=O)N[C@H](CCCCCC)C(=O)N[C@H](C)C(=O)N[C@H](CCCCN)C(=O)N[C@H](CCCCN)C(=O)N[C@H](CCCCCC)C(=O)N[C@H](C)C(=O)N[C@H](CCCCN)C(=O)N[C@H](CCCCCC)C(=O)N[C@H](C)C(=O)N[C@H](CCCCN)C(=O)O`, for which the CC50 in the series on HeLa [5] turned out to be 2.5 µM; with FaDu it was 2.8 µM; in the series on MCF7, 2.2 µM; in the series on DU-145, 2 µM. Besides, in series [6], the CC50 at 24 h amounted to 2.8 µM. Besides, the HC50 at 2 h in [7] turned out to be 31 µM. Also, the results for the Activity in series [8] and in series [16] were 8 µM and 2.5 µM, respectively.
